Screens as filed in PubChem BioAssay.
Tb hexokinase: blocks Trypanosoma brucei hexokinase 1 activity. inhibition, % at 10 µM. recombinant TbHK1, G6PDH-coupled NADH A340. 0.11% of 220,000 active;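 active = inhibition of 50% or more in the single-dose primary screen; inactive = inhibition below 50%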
PERK inh: blocks human PERK kinase; inhibition, % at 5.6 µM; 0.17% of 220,000 active; CHO PERK-DD fusion, SEAP luminescence translation reporter; Q9NZJ5;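 active = inhibition above the mean inhibition of all tested compounds plus 3 SD, set separately per screening campaign, cut at about 2.9% in these data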;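 also: PERK kinase domain activated by AP20187 dimerizer at 100 nM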
HKDC1 inhibitor: HKDC1 (human) hexokinase inhibition; recombinant HKDC1, G6PDH/diaphorase resazurin coupled fluorescence; inhibition, % at 20 µM; 0.16% of 340,000 active;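 active = inhibition above about 35% when tested at 20 µM, limit read from the data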
Target sequence (Q2TB90 whole entry, looked up): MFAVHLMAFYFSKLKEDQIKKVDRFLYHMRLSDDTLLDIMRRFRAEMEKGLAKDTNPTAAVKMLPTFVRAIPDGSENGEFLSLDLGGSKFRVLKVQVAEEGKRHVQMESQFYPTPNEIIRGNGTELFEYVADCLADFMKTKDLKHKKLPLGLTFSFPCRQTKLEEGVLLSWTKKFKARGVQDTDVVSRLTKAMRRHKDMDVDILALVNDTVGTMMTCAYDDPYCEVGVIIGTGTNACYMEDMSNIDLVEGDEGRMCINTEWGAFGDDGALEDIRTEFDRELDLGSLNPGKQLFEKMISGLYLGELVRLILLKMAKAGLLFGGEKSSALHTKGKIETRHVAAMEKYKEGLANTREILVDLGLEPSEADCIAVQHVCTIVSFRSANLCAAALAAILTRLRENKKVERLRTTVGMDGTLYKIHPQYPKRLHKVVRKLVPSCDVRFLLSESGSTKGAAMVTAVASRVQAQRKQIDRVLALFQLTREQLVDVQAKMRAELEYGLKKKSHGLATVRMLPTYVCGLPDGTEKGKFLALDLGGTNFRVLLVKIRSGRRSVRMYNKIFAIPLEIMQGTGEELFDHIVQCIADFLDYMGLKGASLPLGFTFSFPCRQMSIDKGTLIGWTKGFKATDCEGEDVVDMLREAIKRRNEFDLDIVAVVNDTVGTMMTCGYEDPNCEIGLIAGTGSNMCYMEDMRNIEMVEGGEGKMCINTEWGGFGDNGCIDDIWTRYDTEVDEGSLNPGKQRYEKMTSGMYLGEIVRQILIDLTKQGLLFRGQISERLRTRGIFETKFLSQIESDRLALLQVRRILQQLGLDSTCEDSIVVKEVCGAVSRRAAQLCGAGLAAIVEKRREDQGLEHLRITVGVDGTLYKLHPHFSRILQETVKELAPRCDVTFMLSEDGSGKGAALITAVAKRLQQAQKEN
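test system = in-house recombinant HK5 (HKDC1) enzyme | amount = HKDC1 at 5 µg/mL | control set = DMSO-enzyme wells negative, buffer-substituted wells positive | compound = one dose of 20 µM, 1% DMSO | schedule = reaction time 90 min, room temperature, protected from light | technique = resorufin fluorescence at 613 nm | reagent = glucose with 1 mM ATP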
Autophagy HCS: modulators of autophagy | AID 463193 | 0.98% of 190,000 active | MEF GFP-LC3 puncta imaging; test concentration mostly 10 µM | calls only at 10 µM (by protocol);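 active = percentage of spot-positive cells more than 3 SD above its plate mean, without a fluorescence outlier flag or 80% toxicity; inconclusive = no clear call, values can overlap the other calls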
Dynein cargo inh: dynein cargo transport inhibition; 0.47% of 220,000 active; 3617.4 mouse cells, GR-EGFP nuclear translocation imaging; test concentration mostly 20 µM; stimulated with dexamethasone, 1 µM; hits give low values; z-score, hits read low;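 active = plate z-score of nuclear minus cytoplasmic receptor signal below a set negative limit, without overly bright fluorescence or cell loss, cut at about -3.5 in these data, passing the limit was not always enough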;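 also: z-score of nuclear minus cytoplasmic ring GR-EGFP intensity difference per well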
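Buffer or medium – tet-free medium with charcoal-stripped serum · Signal – automated 10x imaging of fixed Hoechst-stained cells · Also added – dexamethasone agonist, 1.0 µM final, for 30 min · Incubation – induction 48 h, compound 1 h, agonist 30 min · Read-out – GR-EGFP nuclear translocation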
HSV replic up: HSV replication enhancement | HSV replication augmentation in cells, fold increase | maximum fold increase | 0.005% of 220,000 active; in the data active = maximum fold increase above about 1.5; inconclusive = no clear call, values can overlap the other calls; tested in PC3 cells
Dynein inh conf: dynein cargo transport inhibition, confirmation | 3617.4 GR-EGFP nuclear translocation imaging, dexamethasone-induced | calls only at 20 µM | shares compounds with Dynein cargo inh | 69% of 1,000 active;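 active = inhibition of receptor movement into the nucleus at or above a set limit in both runs, with normal cell brightness and cell count; inconclusive = limit reached in only one run, brightness and count normal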;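 also: dexamethasone at 1 µM final in well for 30 min; nuclear minus cytoplasmic GR-EGFP mean intensity difference in channel 2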
Each line names hits and unclear results; the compound was inactive in the other large screens (follow-up assays come after a bar, where shown). Compounds with a hit are over-represented: about 1.2% of the library has one in this group of screens.

c1ccc(-n2nnnc2Cc2nnnn2-c2ccccc2)cc1	none
CCCC(=O)OCCNc1cc(Sc2nc3ccccc3[nH]2)c2nonc2c1[N+](=O)[O-]	none
CN(C)c1ccc(/C=C2\N=C(c3ccc(Cl)c([N+](=O)[O-])c3)NC2=O)cc1	none | Dynein inh conf active
CCCCNC(=O)c1cc2c(-c3ccc(Cl)cc3)nn(C)c2s1	none
O=C(Nc1nc(-c2ccccn2)cs1)c1ccc(Br)s1	Autophagy HCS active
COc1ccc(OC)c(NC(=O)c2cccc(NC(=O)c3ccccc3)c2)c1	none (no result: Tb hexokinase, PERK inh, Autophagy HCS, Dynein cargo inh, HSV replic up)
COCC(C)NS(=O)(=O)c1ccc(C(=O)NC(Cc2ccccc2)c2ccccc2)cc1 (configuration not stated)	none (no result: Tb hexokinase, PERK inh, Autophagy HCS, Dynein cargo inh, HSV replic up)
O=C(/C=C/c1ccco1)Nc1ccccc1N1CCCC1	Dynein cargo inh -3.6 | Dynein inh conf inactive
O=C(/C=C/NNC(=O)c1ccccc1)c1ccc(Br)cc1	none
COc1cccc(C(=O)C(C#N)=C(SC)SC)c1	Dynein cargo inh -4.5 (no result: Autophagy HCS) | Dynein inh conf active
COc1ccc(CCNC(=O)CCN2C(=O)c3cccc4cccc(c34)C2=O)cc1OC	none
Cc1c(-c2ccc(O)cc2)nc2nc(-c3ccccc3)c(-c3ccccc3)nn12	none (no result: HKDC1 inhibitor, Autophagy HCS) | Dynein inh conf active
O=C(Cc1c(F)cccc1Cl)N/N=C/c1cccnc1	none (no result: Tb hexokinase, PERK inh, Autophagy HCS, Dynein cargo inh, HSV replic up)
Cc1ccc(C(=O)Oc2oc(-c3ccco3)nc2C=Nc2ccc(Cl)cc2)cc1	Dynein cargo inh -3.7 | Dynein inh conf active
CC(=O)c1sc2nc(-c3cccs3)cc(C(F)(F)F)c2c1N	Autophagy HCS active, HSV replic up inconclusive | Dynein inh conf active
N#Cc1nccnc1S(=O)(=O)c1cccs1	Dynein cargo inh -5.6 (no result: Autophagy HCS) | Dynein inh conf active
Cc1ccc(S(=O)(=O)NC2OC(=O)C(Cl)=C2Cl)cc1 (configuration not stated)	Dynein cargo inh -3.6 | Dynein inh conf inactive
COc1ccc(C(=O)/C=C/C(=O)N(CC(=O)NC2CCCCC2)Cc2ccccc2OC)c(O)c1	Dynein cargo inh -4.5 | Dynein inh conf active
COc1ccc(CN(C)C(=O)Cn2ccc(N)nc2=O)cc1OC	none (no result: Tb hexokinase, PERK inh, Autophagy HCS, Dynein cargo inh, HSV replic up)
COc1ccc(N(C(=O)CCl)C(C(=O)NCCc2ccccc2)c2cccs2)cc1 (configuration not stated)	Dynein cargo inh -5.3 | Dynein inh conf active
Cc1ccc(C(=O)N/C(=C\c2ccc(-c3ccc(Cl)cc3)o2)C(=O)NCCCN(C)C)cc1	Dynein cargo inh -4.3 | Dynein inh conf inactive
CC1(C)CC(N=c2cc(-c3ccccc3)oc3ccc(Cl)cc23)CC(C)(C)N1	Autophagy HCS active, Dynein cargo inh -3.5 | Dynein inh conf inactive
CCn1nc(C)cc1C(=O)Sc1cccc(Br)c1	Dynein cargo inh -4 (no result: Autophagy HCS) | Dynein inh conf active
CCN(CC)S(=O)(=O)c1ccc(N2CCOCC2)c(NC(=O)c2[nH]c(C)c(C(C)=O)c2C)c1	none (no result: Tb hexokinase, PERK inh, Autophagy HCS, Dynein cargo inh, HSV replic up)
O=[N+]([O-])c1cc(S(=O)(=O)N2CCCCCC2)ccc1F	Dynein cargo inh -4.4 | Dynein inh conf active
CC(=O)N(CCC(c1ccco1)C(C)C)Cc1ccc(Cl)cc1 (configuration not stated)	Dynein cargo inh -4.7 (no result: Autophagy HCS) | Dynein inh conf inactive
N#Cc1ccc(CN2CCN(C(=O)c3ccc(S(=O)(=O)NCc4ccco4)cc3)CC2)cc1	none (no result: Tb hexokinase, PERK inh, Autophagy HCS, Dynein cargo inh, HSV replic up)
O=C(CCN1CCN(c2ccccc2F)CC1)c1ccc(Br)cc1	Dynein cargo inh -4.3 | Dynein inh conf inactive
Clc1ncnc2scc(-c3ccc(Br)cc3)c12	Dynein cargo inh -4.5 | Dynein inh conf active
Cc1cccc(N(C(=O)C(F)(F)F)C(C(=O)NC2CCCCC2)c2cccs2)c1 (configuration not stated)	none
CCCN1C/C(=C/c2ccc3c(c2)OCO3)C(=O)/C(=C/c2ccc3c(c2)OCO3)C1	Dynein cargo inh -4.6 | Dynein inh conf active
Cn1c(/C(C#N)=C/c2cccc(O)c2)nc2ccccc21	none
COc1ccc(NC(=O)C(Cl)=C(Cl)Cl)cn1	Dynein cargo inh -4.5 | Dynein inh conf active
O=C(CNC(=S)N(Cc1ccccc1)Cc1cccnc1)NCc1ccccc1	none
O=Cc1s/c(=N\S(=O)(=O)c2ccccc2)n(CCCCl)c1Cl	Dynein cargo inh -5.7 | Dynein inh conf active
Cc1ccc(-c2nnc(Sc3nc4ccccc4o3)c3ccccc23)cc1	Dynein cargo inh -4.1 | Dynein inh conf active
CC(=O)OCCNc1cc(SC(C)C)c2nonc2c1[N+](=O)[O-]	none
CC1(C)C(=O)Nc2ccccc2N1C(=O)Cn1ncc(Cl)c(Cl)c1=O	Dynein cargo inh -6.3 (no result: Autophagy HCS) | Dynein inh conf active
CC(=O)OCCCNc1cc(Sc2ccc(Cl)cc2)c2nonc2c1[N+](=O)[O-]	Dynein cargo inh -4.8 | Dynein inh conf active
COc1ccc(C(=O)/C=C/C(=O)N(CC(=O)NC2CCCCC2)CC2CCCO2)c(O)c1 (configuration not stated)	Autophagy HCS active | Dynein inh conf active
CC(C)(C)OC(=O)C[C@H]1C/C=C\C[C@H](CC(=O)NCCO)C(=O)NC[C@@H](c2ccccc2)OC1=O	none (no result: Tb hexokinase, PERK inh, Autophagy HCS, Dynein cargo inh, HSV replic up)
COc1ccc(NC(=O)CCl)cn1	none (no result: HKDC1 inhibitor, Autophagy HCS)
COc1cc(OC)c2c(O)c3c(c(-c4c5c(c(O)c6c(OC)cc(OC)cc46)CO[C@@H](C)[C@H]5O)c2c1)[C@H](O)[C@H](C)OC3	Dynein cargo inh -4.5 | Dynein inh conf active
Cc1ccc(Sc2cc(NCCCO)c([N+](=O)[O-])c3nonc23)cc1	none (no result: Autophagy HCS)
O=C(CCn1c(=O)oc2ccccc21)NCCN1CCc2ccccc2C1	none
COc1ccc([N+](=O)[O-])c(S(=O)(=O)c2ccc(Cl)cc2)n1	Dynein cargo inh -4.9 (no result: Autophagy HCS) | Dynein inh conf active
COc1ccc(NC(=O)CN2CCC(C)CC2)c([N+](=O)[O-])c1	none
O=C(Oc1oc(-c2ccco2)nc1C=Nc1ccccc1)c1ccoc1	Dynein cargo inh -4 | Dynein inh conf active
CCC12CCC3c4ccc(O)cc4CCC3C1CC(O)C2O (configuration not stated)	none (no result: Tb hexokinase, PERK inh, Autophagy HCS, Dynein cargo inh, HSV replic up)
COc1ccc(N2CCN(C(=O)CCc3ccc(S(=O)(=O)NC(C)(C)C)cc3)CC2)cc1	none (no result: Autophagy HCS)
